Drawing on PubChem BioAssay AID638 (SRMLSC, 2007), this text covers growth inhibition for 93 compounds.

Structures are written as SMILES. Hit rate of the full screen: of about 1,300 compounds, about 65 (5%) were called active.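 The calls were made as follows: active = growth inhibition reaching a set limit at one or more tested doses; inactive = the rest.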 A selection follows. Potency and affinity values are given separately.

The assay is described as follows: growth inhibition of wild-type E. coli, dose response, BW25113 wild type, OD615 (AID 638). Conditions: at 100 µM (top of the series) unless noted. In outline:
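Assay system: E. coli BW25113 wild type; buffer or medium: Kanamycin-supplemented LB broth; signal: optical density (absorbance) at 615 nm; controls: chloramphenicol 30 µM control; doses: compound concentration series; times: bacterial exposure to compound 20 h at 37 °C; evaluation: IC50 from 4-parameter logistic, bounds fixed 0–100%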
In the case of `Cc1ccccc1S(=O)(=O)Cc1ccc(C(=O)N2CCN(c3cccc(C)c3C)CC2)o1`, the growth inhibition is 7.63% (inactive).
Then `O=C(Nc1nc2ccccc2n1CCOc1ccc(Cl)cc1)c1ccco1`, with 3.35% (inactive); and `CC1CCCCC1n1c(=S)[nH]c2ccccc2c1=O` (stereo not drawn), with -0.57% (inactive).
On to `CC1CCCc2sc3nc(NCc4ccco4)n4ncnc4c3c21` (stereo not drawn), for which the growth inhibition was -3.17% (inactive).
As to `COC(=O)c1ccsc1NC(=O)CN1CCN(c2ccc(F)cc2)CC1`, the growth inhibition is -9.19% (inactive).
For the compound `O=C(Nc1nc2n(n1)C(c1ccc(Cl)cc1)CC(c1ccc(Cl)cc1)N2)c1ccco1` (stereo not drawn), the growth inhibition was 13% (active).
Then `CCCCOc1ccc(S(=O)(=O)N2CCCCCC2)cc1`, with 6.59% (inactive); and `Cn1c(=O)n(CCCOc2ccc(Br)cc2)c2ccccc21`, with 9.45% (inactive).
The figure for `c1ccc(-c2nc(N3CCCCCC3)c3ccccc3n2)nc1` is 17.1% [at 50 µM] (inactive); for `N#Cc1nc(Cc2ccccc2)oc1NCc1ccccc1Cl` it is 14.5% (inactive).
The figure for `COc1ccccc1OCC(=O)N(Cc1nc(-c2ccccc2)no1)C1CCCCC1` is -2.24% (inactive); for `CC(C)Cn1c(=O)c(C(=O)Nc2cnccn2)c(O)c2ccccc21` it is 16.1% (inactive).
Take `O=C(Nc1nnc(-c2ccccc2)o1)c1nc2ccccc2s1`: the growth inhibition is -11.8% (inactive).
The figure for `CSc1nc2ccc(NS(=O)(=O)c3ccc4c(c3)OCCO4)cc2s1` is -7.17% (inactive); for `O=c1n(Cc2ccccc2)c2cc(Cl)cnc2n1Cc1ccccc1` it is 6.2% (inactive); for `O=C(Nc1ccc(N2CCN(C(=O)c3ccco3)CC2)c(Cl)c1)c1c(F)c(F)c(F)c(F)c1F` it is -3.01% (inactive).
Take `CCSc1nnc(NC(=O)CSc2nccn2-c2cccc(C)c2C)s1`: the growth inhibition was 2.99% (inactive).
Then `COc1ccccc1N1CCN(C(=O)c2cc(-c3ccc(C)cc3)on2)CC1`, with -0.92% (inactive).
The figure for `Nc1nc(CN2CCN(c3cccc(Cl)c3)CC2)nc(N2CCCc3ccccc32)n1` is 4.24% (inactive); for `Cc1ccc(NC(=O)c2nnn(-c3cc(C)cc(C)c3)c2N)cc1` it is -3.73% (inactive); for `COc1ccc(Cl)cc1N1CCN(CCNC(=O)Nc2ccccc2C)CC1` it is -2.62% (inactive).
Then `COc1cccc(N2CC(C(=O)Nc3ccc(C(=O)OC(C)C)cc3)CC2=O)c1` (stereo not drawn), with 5.31% (inactive); and `C=C(C)COc1ccc(-c2n[nH]c(C)c2-c2ccccc2OC)c(O)c1`, with 8.4% (inactive); and `c1csc(-c2nc3nc4ccccc4nc3n2Cc2ccc3c(c2)OCO3)c1`, with -7.29% (inactive).
Take `Cc1cccnc1NC(=O)c1c(O)c2cccc3c2n(c1=O)CCC3`: the growth inhibition was 0.91% (inactive).
With `Cc1nn(-c2ccccc2)c(C)c1C(=O)Nc1nnc(-c2ccco2)o1`, the growth inhibition was 9.7% (inactive).
In the case of `N=c1n(CCN2CCOCC2)c2ccccc2n1CC(=O)c1ccc(Cl)c(Cl)c1`, the growth inhibition is -3.82% (inactive).
The figure for `Cc1cc(N2CCC(C)CC2)nc(-n2nc(C)cc2C)n1` is -4.79% (inactive).
For the compound `O=C(Cn1c2c(c(-c3ccccc3)cc1=O)CCCC2)N1CCCCCC1`, the growth inhibition was 3.36% (inactive).
With `Cc1onc(-c2c(F)cccc2Cl)c1C(=O)Nc1nc2c(s1)CCCC2`, the growth inhibition was -5.05% (inactive).
As for `CCOC(=O)Cc1nnc2c(Nc3ccccc3F)nc3nonc3n12`, the growth inhibition is -6.59% (inactive).
In the case of `Cc1nc2c(C(=O)NCCC3=CCCCC3)c[nH]n2c(=O)c1Cl`, the growth inhibition was 5.42% (inactive).
Take `COc1cc(-c2nc(Cc3ccccc3Cl)no2)cc(OC)c1OC`: the growth inhibition was 8.5% (inactive).
With `COc1ccc2nc(SCC(=O)N(C)C3CCCCC3)c(C#N)cc2c1`, the growth inhibition is -2.36% (inactive).
On to `COC(=O)c1c(NC(=O)CCc2ccc(C)o2)sc(C)c1C`, for which the growth inhibition was 3.59% (inactive).
For `O=C(Nc1ccc(Cl)c(Cl)c1)N1CCSC1c1ccco1` (stereo not drawn), the growth inhibition was 15.6% (inactive).
Then `O=C(Nc1ccc(Cl)cc1)N(Cc1cccs1)Cc1cccs1`, with -8.41% (inactive); and `N=c1c2c(-c3ccccc3)c(-c3ccccc3)n(Cc3ccco3)c2ncn1Cc1ccco1`, with 8.39% (inactive).
As for `N#Cc1nc(Cc2cccc3ccccc23)oc1NCc1ccc(F)cc1`, the growth inhibition is 20% (active).
Then `CC1=CC(C)(C)N2C(=O)C3(SCC(=O)N3c3ccc(O)cc3)c3cc(C)cc1c32` (stereo not drawn), with 1.81% (inactive); and `Cc1ccc(-c2csc3ncnc(Sc4nnc(CN5CCCCCC5=O)o4)c23)cc1`, with 5.4% (inactive); and `CSCCOC(=O)C1=C(C)NC(=O)CC1c1ccccc1Cl` (stereo not drawn), with 3.74% (inactive).
Then `CC1=C(C#N)c2nc(N)c(C#N)c(C)c2/C1=C\c1ccccc1`, with -0.01% (inactive).
As for `c1ccc(-n2nnnc2Oc2cccc3cccnc23)cc1`, the growth inhibition was 2.63% (inactive).
Then `O=C(Nc1nnc(-c2ccc(Cl)cc2)o1)c1ccccc1Br`, with 5.98% [at 50 µM] (inactive).
As to `CC1CCCCN1S(=O)(=O)c1ccc(C(=O)Nc2nnc(-c3cccs3)o2)cc1` (stereo not drawn), the growth inhibition was 2.23% (inactive).
As to `Cc1ccc(-c2nnc3sc(CCc4ccccc4)nn23)cc1`, the growth inhibition is 9.95% (inactive).
For `COC(=O)c1c(NC(=O)Cc2cccs2)sc2c1CCCC2`, the growth inhibition was 2.67% (inactive).
For `CCCOc1ccc(C2C(C(=O)c3ccc(C)o3)=C(O)C(=O)N2Cc2cccnc2)cc1` (stereo not drawn), the growth inhibition is 6.33% (inactive).
Then `Fc1ccc(-n2c(Cc3ccccc3)nnc2SCc2nc(-c3cccs3)no2)cc1`, with -13.2% (inactive); and `Cc1cccc(Nc2nc(-c3ccccn3)cs2)n1`, with 4.37% (inactive).
The figure for `Cc1ccccc1CSc1nc2n(n1)C(c1cccs1)C1=C(CCCC1=O)N2` (stereo not drawn) is -14.8% (inactive); for `N#C/C(=C\c1cccs1)Sc1nc2ccccc2s1` it is -8.78% (inactive).
The figure for `CCOC(=O)c1cn(CC)c2cc(N3CCSCC3)c(F)cc2c1=O` is 10.1% (inactive).
For the compound `N#Cc1cn(CCOc2ccccc2F)c2ccccc12`, the growth inhibition is -0.93% (inactive).
As for `Cc1cccc(C)c1NC(=O)C(c1cccs1)N(Cc1ccco1)C(=O)Cn1nnc2ccccc21` (stereo not drawn), the growth inhibition is -8.04% (inactive).
Turning to `COc1ccc(-c2noc(Cc3ccc(Cl)cc3)n2)cc1OC`, the growth inhibition is 7.9% (inactive).
With `N#CC1=C(SCC(=O)c2cc3ccccc3oc2=O)NC(=O)C(C#N)C12CCCC2` (stereo not drawn), the growth inhibition was 14.3% (inactive).
Then `COc1ccc(OC)c(S(=O)(=O)N2CCN(c3c(C)cccc3C)CC2)c1`, with -10% (inactive); and `CCSc1nnc(NC(=O)c2nc(-c3ccccc3)n(-c3ccccc3)n2)s1`, with -4.83% (inactive).
In the case of `O=C(COn1nnc2ccc(C(F)(F)F)cc21)Nc1nnc(-c2ccccc2)o1`, the growth inhibition was -3.92% (inactive).
Then `CCOC(=O)C1CCCN(c2ncnc3c2cnn3-c2ccc(Cl)cc2)C1` (stereo not drawn), with -11.7% (inactive); and `Cc1onc(-c2ccccc2)c1C(=O)Nc1nnc(COc2ccc(Cl)cc2)s1`, with -9.06% (inactive); and `CCCn1c(CNc2ccc(Br)cc2)nc2ccccc21`, with 7.8% (inactive).
The figure for `COc1ccccc1N1CCN(Cc2nc(N)nc(Nc3ccc(C)c(Cl)c3)n2)CC1` is 8.69% (inactive).
Then `CCc1nc(N2CCCCC2)c2oc3ccccc3c2n1`, with -1.03% (inactive).
For `CCCCCc1cc(O)c2c(C)cc(=O)oc2c1`, the growth inhibition was 7.24% (inactive).
As for `CCOC(=O)C1CN(c2cc3c(cc2F)c(=O)c(C(=O)O)cn3CC)OC1C(=O)OCC` (stereo not drawn), the growth inhibition was 3.92% (inactive).
Then `O=c1c2ccccc2nc(SCc2cn3ccsc3n2)n1-c1ccccc1F`, with -8.01% (inactive).
The figure for `CCCCCn1c(N2CCC(Cc3ccccc3)CC2)nc2c1c(=O)[nH]c(=O)n2C` is -11.3% (inactive); for `CCCCCSc1nnc(-c2cc(Br)ccc2N)c(=O)[nH]1` it is -4.38% (inactive).
For `CCn1cc(C(=O)O)c(=O)c2cc(OC)ccc21`, the growth inhibition is 19.6% (inactive).
The figure for `CCCc1nc(SCC(=O)N2CCC(Cc3ccccc3)CC2)c2c(=O)n(C)c(=O)n(C)c2n1` is -7.24% (inactive); for `CC1=CCC(COC(=O)Nc2ccccc2)CC1` (stereo not drawn) it is 10.3% (inactive); for `CCCN(CCC)C(=O)CSc1nc2ccccc2c(=O)n1C1CCCC1` it is -6.85% (inactive).
The figure for `CCOC(=O)N1CCN(c2nc(N(c3ccccc3)c3ccccc3)nc(-n3ccnc3)n2)CC1` is -3.06% (inactive).
On to `CCOc1ccccc1N1CCN(C(=O)Nc2ccc(F)c(Cl)c2)CC1`, for which the growth inhibition is -9.1% (inactive).
The figure for `COc1ccc(-c2nnc(SCc3cc(C)cc(C)c3)o2)cc1` is -1.05% (inactive); for `O=C(COc1ccc2ccccc2c1Br)N1CCN(c2ccccn2)CC1` it is -12.5% (inactive); for `O=C1CC(c2ccco2)CC2=C1C1c3ccccc3C(=O)N1c1ccccc1N2` (stereo not drawn) it is -3.27% (inactive).
Turning to `Cn1c(=O)c2c(SCc3cccnc3)nc(CC(C)(C)C)nc2n(C)c1=O`, the growth inhibition is 1.92% (inactive).
The figure for `N#CC1=C(N)NC(SCc2ccccc2)=C(C#N)C12CCCCC2` is 12.1% (inactive); for `O=C(Nc1ccc(N2CCN(C(=O)c3ccco3)CC2)c(Cl)c1)c1cccs1` it is -1.45% (inactive).
Then `CCOC(=O)c1ccccc1NC(=O)C(C)Oc1ccccc1` (stereo not drawn), with -0.25% (inactive).
For the compound `C=C(C)Cn1c(N2CCC(Cc3ccccc3)CC2)nc2c1c(=O)[nH]c(=O)n2C`, the growth inhibition is -2.32% (inactive).
The figure for `COC(=O)c1ccc(NC(=O)CN2CCN(c3cccc(Cl)c3)CC2)cc1` is -2.21% (inactive).
The figure for `O=C1OC(c2ccc(O)cc2)(c2ccc(O)cc2)c2ccccc21` is 24.6% (active); for `O=S(=O)(Nc1nc2ccccc2nc1N1CCN(c2ccccn2)CC1)c1ccc(Cl)cc1` it is -0.89% (inactive); for `O=C(Nc1ccc2c(c1)CCC2)C1COc2ccccc2O1` (stereo not drawn) it is 7.62% (inactive).
Take `CCCc1cc(C(=O)Nc2cccc(Cl)c2)no1`: the growth inhibition was 12.5% (inactive).
Then `O=C(Nc1ccc(S(=O)(=O)N2CCCc3ccccc32)cc1)C1CCCO1` (stereo not drawn), with -2.99% (inactive); and `Cc1nc2c(C(=O)NCc3ccc4c(c3)OCO4)c[nH]n2c(=O)c1Cc1ccccc1F`, with 0.77% (inactive); and `CCCOc1ccc2oc(=O)c3c(c2c1)CCCN3C(=O)CN1CCc2ccccc2C1`, with 0.92% (inactive).
